Data as given in PMC8385540 (Journal of natural products, 2013).

Columns and labels:
[1] = target: human cannabinoid CB2 receptor (Homo sapiens, UniProt P34972); experiment: Plate-based assay, inhibition of CB2 receptor internalization; type: cell-based
Outline: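 CHO cells stably expressing human CB2, seeded at 2.0 × 10^5 cells/mL in 96-well plates, grown 24 h in DMEM/F12 with 10% FBS. Preincubated 1 h with twofold serial dilutions of test compound (top 10 μM; DMSO <0.1% final), then 1 h with 2 nM [3H]-CP 55,940. Washed, NaOH-lysed, scintillation counted, and normalized to no-compound uptake. IC50 from sigmoid nonlinear fit, means ± SE (n = 6). JD5037 as positive control.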

[2] = target: human cannabinoid CB1 receptor (Homo sapiens, UniProt P21554); experiment: Plate-based assay, inhibition of CB1 receptor internalization; type: cell-based
Chain of human cannabinoid CB1 receptor (P21554 whole entry): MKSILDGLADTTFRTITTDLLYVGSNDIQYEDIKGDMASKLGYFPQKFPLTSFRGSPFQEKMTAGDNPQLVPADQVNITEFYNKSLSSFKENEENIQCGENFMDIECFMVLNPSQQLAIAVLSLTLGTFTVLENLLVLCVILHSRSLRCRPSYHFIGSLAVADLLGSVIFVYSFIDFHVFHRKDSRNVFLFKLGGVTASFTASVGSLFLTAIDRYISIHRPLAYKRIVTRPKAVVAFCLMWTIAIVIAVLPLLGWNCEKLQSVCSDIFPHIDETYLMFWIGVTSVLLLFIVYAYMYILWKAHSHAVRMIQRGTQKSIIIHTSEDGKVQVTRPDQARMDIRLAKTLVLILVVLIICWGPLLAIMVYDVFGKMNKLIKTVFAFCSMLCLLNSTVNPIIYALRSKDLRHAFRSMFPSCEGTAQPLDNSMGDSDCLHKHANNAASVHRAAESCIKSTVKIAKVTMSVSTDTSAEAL

HRH4 = HRH4 (Homo sapiens, UniProt Q9H3N8); experiment: DiscoveRX gpcrMAX panel, agonist/antagonist; type: cell-based; conditions: HRH4, antagonist mode; negative inhibition may indicate agonist or PAM activity
Chain of HRH4 (Q9H3N8 whole entry): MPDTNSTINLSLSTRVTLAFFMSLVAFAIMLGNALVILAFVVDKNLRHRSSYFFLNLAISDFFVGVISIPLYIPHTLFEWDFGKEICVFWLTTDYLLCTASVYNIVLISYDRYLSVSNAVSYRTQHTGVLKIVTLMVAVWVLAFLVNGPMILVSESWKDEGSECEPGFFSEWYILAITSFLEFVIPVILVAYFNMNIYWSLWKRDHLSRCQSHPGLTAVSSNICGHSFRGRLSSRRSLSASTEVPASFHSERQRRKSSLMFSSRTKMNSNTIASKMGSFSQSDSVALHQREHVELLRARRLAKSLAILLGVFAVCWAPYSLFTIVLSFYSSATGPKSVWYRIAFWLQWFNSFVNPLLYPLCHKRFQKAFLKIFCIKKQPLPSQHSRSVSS

RXFP3 = target: T1, RXFP3 (Homo sapiens, UniProt Q9NSD7); experiment: DiscoveRX gpcrMAX panel, agonist/antagonist; type: cell-based; conditions: RXFP3, antagonist mode; negative inhibition may indicate agonist or PAM activity
T1 sequence (Q9NSD7 1-469): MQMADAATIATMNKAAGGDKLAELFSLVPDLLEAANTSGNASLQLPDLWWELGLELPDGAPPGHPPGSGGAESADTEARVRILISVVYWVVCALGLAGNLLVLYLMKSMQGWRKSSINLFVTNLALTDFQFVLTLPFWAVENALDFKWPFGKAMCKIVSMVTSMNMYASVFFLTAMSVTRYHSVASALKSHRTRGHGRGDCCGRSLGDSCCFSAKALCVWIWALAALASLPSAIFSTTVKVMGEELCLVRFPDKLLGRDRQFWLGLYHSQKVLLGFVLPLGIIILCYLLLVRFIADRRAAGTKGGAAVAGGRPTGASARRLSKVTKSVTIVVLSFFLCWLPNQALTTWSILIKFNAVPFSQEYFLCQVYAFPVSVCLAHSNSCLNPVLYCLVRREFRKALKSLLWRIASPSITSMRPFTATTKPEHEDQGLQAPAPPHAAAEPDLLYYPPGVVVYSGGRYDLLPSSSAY

FSH receptor = conditions: previously reported; cited from earlier work

Chain of human cannabinoid CB2 receptor (P34972 whole entry): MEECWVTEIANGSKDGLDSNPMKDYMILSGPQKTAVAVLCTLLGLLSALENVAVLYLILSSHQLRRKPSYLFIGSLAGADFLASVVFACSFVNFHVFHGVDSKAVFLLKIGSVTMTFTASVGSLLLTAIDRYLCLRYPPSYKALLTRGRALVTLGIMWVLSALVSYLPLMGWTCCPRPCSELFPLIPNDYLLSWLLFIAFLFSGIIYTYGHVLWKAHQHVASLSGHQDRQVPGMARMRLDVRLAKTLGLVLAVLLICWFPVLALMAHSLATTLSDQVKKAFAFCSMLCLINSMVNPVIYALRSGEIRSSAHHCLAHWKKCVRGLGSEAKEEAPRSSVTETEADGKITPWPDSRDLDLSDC

C/C=C/C=C/C=C\CC/C=C/C(=O)NCC(C)(C)O [Compound 2, hydroXy-α-sanshool]
fold increase in activity against the CB2 receptor, 2 vs 3 ([1]; cis configuration at C-6 of 2 compared with 3): 2 fold

C/C=C/C=C/C=C\CC/C=C/C=C/C(=O)NCC(C)(C)O [Compound 4, hydroXy-γ-sanshool]
fold more potent for CB1, 4 vs 5 ([2]; C-8 cis-isomer 4 compared with 5): 10 fold

CC/C=C/C/C=C\CC/C=C/C=C/C(=O)NCC(C)(C)O [Compound 6, isobungeanool]
antagonism of the CB2 receptor (in words) [1]: weak antagonists

C/C=C/C=C/C=C/CC/C=C/C=C/C(=O)NCC(C)C [Compound 7, (2E,4E,8E,10E,12E)-N-isobutyl-2,4,8,10,12-tetradecapentaenamide]
antagonistic properties against the CB1 receptor (in words) [2]: strong antagonistic properties | antagonism of the CB2 receptor (in words) [1]: weak antagonists | % inhibition (HRH4): −54% | % inhibition (RXFP3): −81%

CCCCCCCCC/C=C/C=C/C(=O)NCC(C)(C)O [Compound 8, tetrahydrobungeanool]
IC50 [1]: 1.8 nM

CC(C)[C@H](N=C(NS(=O)(=O)c1ccc(Cl)cc1)N1C[C@H](c2ccccc2)C(c2ccc(Cl)cc2)=N1)C(N)=O [JD5037, reference compound]
IC50 of positive control, CB1 (in words) ([2]; positive control): within the expected range | IC50 of positive control, CB2 (in words) ([1]; positive control): within the expected range

CCCCCc1cc(O)c2c(c1)OC(C)(C)[C@@H]1CCC(C)=C[C@@H]21 [Δ^9-tetrahydrocannabinol]
inhibition of the FSH receptor (in words) (FSH receptor): specific inhibition
